Among the data in PubChem BioAssay AID504405 (Broad Institute, 2011) are AC10 and caspase activation values, retold here.

Inconclusive results are not listed. The source made the active and inactive calls.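 Rule for the calls: active = fitted curve crosses 10% of positive-control caspase signal within tested doses in every repeat test; inconclusive = repeat tests disagree, or any test inconclusive; inactive = the rest.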

The test system of one test is wild-type MEF caspase activation, CaspaseGlo luminescence, 3 h. As to the kind of experiment: caspase activation in parental wild-type MEFs, dose response, counter-screen for A1 inhibitor project, cell-based, wild-type MEF, CaspaseGlo luminescence, dry powder, set 3 (AID 504405).
Conditions: not given
In short, it runs like this: (§1)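 Material: wild-type mouse embryonic fibroblasts, unprimed, not A1-dependent; amount: 2500 cells per well; buffer or medium: RPMI-1640 growth medium with 10% FBS; compound dosing: pin-transferred compound; timing: 3 h compound at 37 °C, 1 h CaspaseGlo at RT; technique: CaspaseGlo luminescence; measure: caspase activation as toxicity flag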
`O=c1c([N+](=O)[O-])c(Cl)c2ccccc2n1Cc1ccccc1`: the AC10 is 11.8 µM.

System in a further test: not listed separately
The test is described as above. Conditions: wild-type MEF caspase activation, CaspaseGlo luminescence, 3 h; at 35 µM (top of the series). In short, it runs like this:
as §1
As for `Cc1ccc(Sc2c(Sc3ccc(C)cc3)c3ccccc3n(Cc3ccccc3)c2=O)cc1`, the caspase activation was 0.126% (inactive).

For `COCCn1c(=O)c([N+](=O)[O-])c(Cl)c2ccccc21`, the caspase activation was -0.545% (inactive).

Take `COc1ccc(CCNc2nc(N3CCCC3)nc(N3CCCC3)n2)cc1OC`: the caspase activation was -0.327% (inactive).

Consider `COCCn1c(=O)c(Sc2ccc(C)cc2)c(Sc2ccc(C)cc2)c2ccccc21`, for which the caspase activation is 0.603% (inactive).

Regarding `COc1ccc(N2CCN(c3nc(NCCc4ccc(OC)c(OC)c4)nc(N4CCOCC4)n3)CC2)cc1`, the caspase activation is 0.165% (inactive).

Consider `O=C(COc1ccc(Cl)cc1Cl)NNc1nc(N2CCOCC2)nc(N2CCOCC2)n1`, for which the caspase activation is -0.598% (inactive).

Turning to `COc1nc2ccccc2c(Sc2ccc(C)cc2)c1[N+](=O)[O-]`, the caspase activation is 0.723% (inactive).

With `Cn1c(=O)c(Sc2ccccn2)c(Sc2ccccn2)c2ccccc21`, the caspase activation was 0.793% (inactive).

Regarding `O=c1[nH]c2ccccc2c(O)c1[N+](=O)[O-]`, the caspase activation is 0.522% (inactive).

Consider `COc1c([N+](=O)[O-])c(=O)n(C)c2ccccc12`, for which the caspase activation was 0.426% (inactive).

Consider `C/C(=N\Nc1nc(N2CCCCC2)nc(N2CCCCC2)n1)c1ccc(F)cc1`, for which the caspase activation is 0.38% (inactive).

For `Cc1ccc(Sc2c(Sc3ccc(C)cc3)c3ccccc3n(C)c2=O)cc1`, the caspase activation is 0.922% (inactive).

On to `CCn1c(=O)c([N+](=O)[O-])c(Sc2ccc(C)cc2)c2ccccc21`, for which the caspase activation was 0.226% (inactive).

Regarding `COc1nc2ccccc2c(Cl)c1[N+](=O)[O-]`, the caspase activation was 6.45% (inactive).

On to `CCn1c(=O)c(Sc2ccc(C)cc2)c(Sc2ccc(C)cc2)c2ccccc21`, for which the caspase activation was 0.52% (inactive).

As to `COc1ccc(CCNc2nc(N3CCOCC3)nc(N3CCOCC3)n2)cc1OC`, the caspase activation is 0.145% (inactive).

Consider `Cc1ccc(Sc2c([N+](=O)[O-])c(=O)n(C)c3ccccc23)cc1`, for which the caspase activation is 5.89% (inactive).

For the compound `Cn1c(=O)c([N+](=O)[O-])c(S(C)(=O)=O)c2ccccc21`, the caspase activation is -0.856% (inactive).

As to `Cc1ccc(S(=O)(=O)c2c([N+](=O)[O-])c(=O)n(C)c3ccccc23)cc1`, the caspase activation is -0.89% (inactive).
